The values that follow come from ChEMBL document CHEMBL2146386, “Hispolon attenuates balloon-injured neointimal formation and modulates vascular smooth muscle cell migration via AKT and ERK phosphorylation” (J Nat Prod, 2012).

Structures are written as SMILES. Converted amounts (≈) assume the structure as drawn. The source made the active and inactive calls. The rule behind the calls is not given here.

Data set [1] addresses Focal adhesion kinase 1 (Rattus norvegicus) (UniProt O35346). The data set can be described thus: Inhibition of FAK-mediated MMP2 activity in rat A10 cells after 24 hrs by zymographic analysis. The data set is classed as cell-based. In outline:
(§1)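 Culture medium of A10 VSMC treated 24 h was electrophoresed (120 V, 90 min) in 10% SDS-PAGE with 0.1% gelatin. Gels were washed in 2.5% Triton X-100, then incubated overnight (12–15 h) at 37 °C in 40 mM Tris-HCl pH 8.0 with 10 mM CaCl2 and 1% NaN3. Stained with Coomassie blue and destained.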

Data set [2] has the same target. The data set can be described thus: Inhibition of FAK-mediated FBS-induced cell migration of rat A10 cells at 20 ug/mL after 18 hrs by scratch-wound assay. The data set is classed as cell-based. The procedure, abridged:
(§2)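 A10 VSMC (3 × 10^4) grown to 80–90% confluence in six-well plates, and the monolayer centre scraped with a micropipet tip. After a PBS wash, cells were exposed to 10, 15 or 20 μg/mL and photographed at 18 h. Cells crossing lines drawn at the original wound edges were counted in six random fields per triplicate treatment. Three experiments.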

For data set [3] the target is unchanged. Briefly: Inhibition of FAK-mediated FBS-induced cell migration of rat A10 cells at 15 ug/mL after 18 hrs by scratch-wound assay. The class given is cell-based. In outline: as §2
Data set [4] relates to A10. The data set can be described thus: Induction of apoptosis in rat A10 cells assessed as sub-G1 cells at 10 to 40 ug/mL after 24 hrs by PI-staining based flow cytometric analysis relative to vehicle-treated control. The data set is classed as cell-based. As to conditions: a10, 24 h. The procedure, abridged:
(§3)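 A10 VSMC treated 24 h with 10–60 μg/mL in 15% FBS, with […] alone as control. Cells harvested with trypsin-EDTA, fixed in 70% ethanol and stained with propidium iodide plus RNase A and Nonidet P-40 for at least 30 min on ice in the dark. Three experiments.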

For data set [5], the system named is A10. The data set can be described thus: Antiproliferative activity against rat A10 cells after 24 hrs by MTT assay. The class given is cell-based. In outline: (§4)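 A10 rat aortic VSMC seeded at 1 × 10^4 cells/well in DMEM with 10% FBS for 24 h, washed, then exposed for 24 h to 10% FBS alone or serial dilutions (5–40 μg/mL). MTT added (3 mg/mL stock in PBS) for 2 h at 37 °C, formazan dissolved in DMSO, absorbance read at 570 nm. Three separate experiments.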

The target in data set [6] is Focal adhesion kinase 1 (Rattus norvegicus) (UniProt O35346). The data set can be described thus: Inhibition of FAK-mediated […] activity in rat A10 cells after 24 hrs by zymographic analysis. The data set is classed as cell-based. In outline: as §1
For data set [7], the system named is Rattus norvegicus. Briefly: Antirestenotic activity in Sprague-Dawley rat assessed as reduction in balloon injury-induced neointimal:[…] area ratio in carotid artery at 20 mg/mL, administered topically measured after 2 weeks by hematoxylin and eosin staining method relative to vehicle-treated control. The class given is functional. More on the design: scale not given: the % may be the effect or the level left. In outline:
(§5)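 Male Sprague–Dawley rats (350–400 g) underwent carotid balloon injury, 8 per group: untreated injury control or a 10 or 20 mg/mL solution. Sham controls were included. Vessels were embedded, cut into 10 μm sections and stained with H&E. The neointimal:media area ratio was measured by computerized image analysis. Two separate experiments.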

For data set [8], the target named is Focal adhesion kinase 1 (Rattus norvegicus) (UniProt O35346). Briefly: Inhibition of FAK-mediated ERK1 phosphorylation in rat A10 cells after 30 mins by Western blot analysis. The data set is classed as cell-based. The procedure, abridged:
(§6)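 Western blot of A10 VSMC after 30 min exposure to 10, 15 and 20 μg/mL, probed for phosphorylated ERK1/2 alongside total ERK1/2. Serum-stimulated cells served as comparison. ECL detection.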

For data set [9] the target is unchanged. The data set can be described thus: Inhibition of FAK-mediated FBS-induced migration of rat A10 cells at 15 and 20 ug/mL after 18 hrs by transwell assay. The class given is cell-based. In outline:
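Trans-well chambers with 6.5 mm polycarbonate filters, 8 μm pores. A10 VSMC (4 × 10^5 mL−1) with 0–20 μg/mL in serum-free DMEM were placed in the upper chamber for 18 h at 37 °C. Cells on the lower filter surface were methanol-fixed, Giemsa-stained and counted at 200× in 10 random fields. Three experiments in duplicate.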

Data set [10] has the same target. The data set can be described thus: Inhibition of FAK in rat A10 cells assessed as inhibition of serum-induced AKT phosphorylation after 24 hrs by Western blot analysis. The class given is cell-based. In outline: (§7)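 A10 VSMC in six-well plates incubated 24 h with 10, 15 and 20 μg/mL in DMEM containing 15% FBS, with 15% FBS as control. Lysed in SDS/DTT buffer at 95 °C. Western blot on PVDF used specific antibodies (p-AKT, PI3K, p-FAK, TIMP-1, TIMP-2), β-actin loading control, ECL detection, and densitometry relative to control as 100%.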

Data set [11] has the same target. The data set can be described thus: Inhibition of FAK phosphorylation in rat A10 cells after 24 hrs by Western blot analysis. The class given is cell-based. In outline: as §7
Data set [12] concerns A10. Briefly: Antiproliferative activity against rat A10 cells at 30 to 40 ug/mL after 24 hrs by MTT assay relative to control. The class given is cell-based. Particulars: a10, 24 h. In outline: as §4
The target in data set [13] is Focal adhesion kinase 1 (Rattus norvegicus) (UniProt O35346). The data set can be described thus: Inhibition of FAK in rat A10 cells assessed as inhibition of serum-induced PI3K expression after 24 hrs by Western blot analysis. The data set is classed as cell-based. In outline:
as §7

For data set [14], the system named is A10. The data set can be described thus: Antiproliferative activity against rat A10 cells at 5 to 25 ug/mL after 24 hrs by MTT assay relative to control. As to conditions: a10, 24 h. The data set is classed as cell-based. The procedure, abridged:
as §4

Data set [15] concerns the target Focal adhesion kinase 1 (Rattus norvegicus) (UniProt O35346). Briefly: Inhibition of FAK-mediated ERK2 phosphorylation in rat A10 cells after 30 mins by Western blot analysis. The data set is classed as cell-based. The procedure, abridged: as §6
Data set [16] concerns Rattus norvegicus. Briefly: Antirestenotic activity in Sprague-Dawley rat assessed as reduction in balloon injury-induced PCNA expression in carotid artery at 10 and 20 mg/mL, administered topically measured after 2 weeks by immunohistochemistry.
In data set [17] the test system is A10. Briefly: Upregulation of TIMP2 expression in rat A10 cells after 24 hrs by Western blot analysis. The class given is functional, cell-based. The procedure, abridged:
as §7

Data set [18] concerns A10. The data set can be described thus: Induction of cell cycle arrest in rat A10 cells assessed as S phase cells at 10 to 40 ug/mL after 24 hrs by PI-staining based flow cytometric analysis relative to vehicle-treated control. Particulars: a10, 24 h. The procedure, abridged:
as §3

Data set [19] concerns the target Focal adhesion kinase 1 (Rattus norvegicus) (UniProt O35346). Briefly: Inhibition of FAK-mediated FBS-induced cell migration of rat A10 cells at 10 ug/mL after 18 hrs by scratch-wound assay. The data set is classed as cell-based. The procedure, abridged: as §2
Data set [20] has as its system A10. Briefly: Upregulation of TIMP1 expression in rat A10 cells after 24 hrs by Western blot analysis. The class given is functional, cell-based. In outline: as §7
The test system of data set [21] is Rattus norvegicus. The data set can be described thus: Antirestenotic activity in Sprague-Dawley rat assessed as reduction in balloon injury-induced neointimal:[…] area ratio in carotid artery at 10 mg/mL, administered topically measured after 2 weeks by hematoxylin and eosin staining method relative to vehicle-treated control. The class given is functional. More on the design: scale not given: the % may be the effect or the level left. The procedure, abridged:
as §5

Focal adhesion kinase 1 (Rattus norvegicus), sequence (O35346 whole entry): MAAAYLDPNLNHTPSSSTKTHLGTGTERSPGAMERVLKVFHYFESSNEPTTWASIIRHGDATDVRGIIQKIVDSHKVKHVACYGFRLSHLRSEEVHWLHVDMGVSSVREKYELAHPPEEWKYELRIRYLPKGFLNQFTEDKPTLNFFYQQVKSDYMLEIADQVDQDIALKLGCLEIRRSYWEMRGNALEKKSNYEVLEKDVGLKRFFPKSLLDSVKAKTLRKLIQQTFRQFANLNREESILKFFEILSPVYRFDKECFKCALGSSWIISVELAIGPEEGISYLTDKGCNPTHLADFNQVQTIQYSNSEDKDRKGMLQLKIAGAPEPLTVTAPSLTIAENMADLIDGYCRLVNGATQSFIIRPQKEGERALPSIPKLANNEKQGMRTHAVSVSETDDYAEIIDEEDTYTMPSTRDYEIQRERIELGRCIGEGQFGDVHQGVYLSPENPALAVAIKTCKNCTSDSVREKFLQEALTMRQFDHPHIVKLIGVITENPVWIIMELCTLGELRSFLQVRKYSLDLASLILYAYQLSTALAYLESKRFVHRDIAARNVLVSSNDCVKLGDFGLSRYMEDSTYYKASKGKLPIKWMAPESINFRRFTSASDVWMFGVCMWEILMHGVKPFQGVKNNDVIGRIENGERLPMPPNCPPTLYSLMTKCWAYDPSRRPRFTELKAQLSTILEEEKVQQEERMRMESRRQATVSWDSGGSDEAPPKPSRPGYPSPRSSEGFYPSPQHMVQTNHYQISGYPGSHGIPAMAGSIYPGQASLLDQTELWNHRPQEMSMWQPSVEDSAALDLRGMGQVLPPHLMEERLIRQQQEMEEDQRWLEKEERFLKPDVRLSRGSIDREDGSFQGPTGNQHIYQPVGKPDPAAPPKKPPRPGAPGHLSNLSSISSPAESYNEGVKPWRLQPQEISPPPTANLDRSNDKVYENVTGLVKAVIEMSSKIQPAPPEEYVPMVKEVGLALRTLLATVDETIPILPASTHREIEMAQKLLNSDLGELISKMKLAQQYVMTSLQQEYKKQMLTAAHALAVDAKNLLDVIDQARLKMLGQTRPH

In the case of `CC(=O)/C=C(O)/C=C/c1ccc(O)c(O)c1` [HISPOLON], the inhibition result in [1] is “Dose-dependent effect”; in data set [2] it was 43.2%; in [3], 6.51%; in data set [6] it was “Dose-dependent effect”; in [8] it was “Dose-dependent effect”; in data set [10], “Dose-dependent effect”. Further, the inhibition result in data set [11] is “Dose-dependent effect”; in data set [13], “Dose-dependent effect”; in data set [15] it was “Dose-dependent effect”; in data set [19] it was 12%. Also, the Activity result in data set [4] is “Non-toxic”; in [5] (rat, a10, 24 h) it was “Dose-dependent effect”; in [7], 58%; in data set [12], “Toxic”; in data set [14] it was < 10%; in data set [17], “Dose-dependent effect”. Also, the Activity entry in [18] was “Non-toxic”; in [20] it was “Dose-dependent effect”; in data set [21], 25%. In [5] (Rattus norvegicus, A10, 24 h), this compound yielded an IC50 of 37 µg/mL (≈ 168 µM). For the same compound, the inhibition entry in [9] is “Active”. The result in data set [16] was Active.
